These results are taken from PubChem BioAssay AID1885 (Broad Institute, 2009).

Where “and” joins values, the source holds several entries; their conditions need not be identical. Equal entries are not always repeated. The campaign covered roughly 300,000 compounds. About 4,400 (1.5%) were called active.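 How the source made its calls: active means mean inhibition across valid replicates above about 55% (limit read from the data); inconclusive means mean below that limit but half or more replicates reach it; inactive means mean below it, under half of replicates reach it.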 Many of the other results were omitted from the sample, so actives are more common in it than they were. The source holds several records for some structures; these can differ, active in one and inactive in another.

The test can be described thus: Trypanosoma cruzi replication blockers in host cells – luminescence, NIH3T3 host cells, primary screen (AID 1885).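 Further: signal also drops with host cell toxicity which is not excluded here; 0% = plate median of DMSO wells and 100% = zero luminescence signal.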 As to conditions: T. cruzi beta-gal in NIH3T3, luminescence, 90 h; stronger effect = higher value; concentration not given here. A digest of the protocol:
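compound dosing = single 50 nL compound addition per well in DMSO | material = NIH/3T3 host cells with β-galactosidase reporter T. cruzi | input = 5,000 host fibroblasts per well | timing = ≥90 h infection period, 3 h prior cell attachment | read-out basis = percent inhibition of parasite-derived β-gal signal | detection = GalScreen β-gal luminescence, detergent lysis, 60 min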
With `COc1ccccc1NC(=O)C(C)OC(=O)c1ccc(-n2cnnn2)cc1` (stereo not drawn), the inhibition was -5.21% (inactive).
To `COc1ccc(C(=O)NCC2CCCN2S(=O)(=O)c2cccs2)cc1OC` (stereo not drawn) belongs -3.88% (inactive); to `Cc1ccc(C(=O)C[n+]2cc(-c3ccccc3)n3c2CCCCC3)cc1`, 45.3% (inactive) and 65.4% (active); to `COc1ccccc1N(CC(=O)Nc1ccccc1C(=O)N1CCCC1)S(C)(=O)=O`, -3.65% (inactive).
In the case of `CCOC(=O)C[C@H]1c2ccc(C(F)(F)F)cc2S(=O)(=O)N1c1ccccc1` it was -7.83% (inactive).
To `Cc1cccc(C(=O)c2cccc(C)c2)c1` belongs -0.776% (inactive); to `O=C(NCc1cccnc1)c1cc(S(=O)(=O)N2CCOCC2)c(Cl)cc1Cl`, 3.92% (inactive); to `O=C(/C=C/c1ccc(Cl)c([N+](=O)[O-])c1)c1cccnc1`, 34% (inactive).
As to `CC(C)C(c1nnnn1C1CCCCC1)N1CCN(C(=O)c2ccco2)CC1` (stereo not drawn), the inhibition is -11.6% (inactive).
To `Cc1cccc(NC(=O)Nc2cccc(Oc3c(F)c(F)c(F)c(F)c3F)c2)c1` belongs 68.5% (active).
In the case of `CCCS(=O)(=O)N1CCN=C1SCc1cccc(F)c1` it was 6.03% (inactive).
In the case of `O=C(Nc1cccc(Br)c1)c1ccc2snnc2c1` it was 10.3% (inactive); in that of `O=C(C1=C[C@H](c2ccc(C(F)(F)F)cc2)C[C@H](OCc2ccc(CO)cc2)O1)N1CCN(Cc2ccccc2)CC1`, 40.5% (inactive).
`Cc1cc(C)c2nc(-c3ccco3)cc(C(=O)O)c2c1`: the inhibition was -8.53% (inactive).
For `CC(C)c1nc(SCC(=O)NC(=O)NC(C)(C)C)n[nH]1`, the inhibition was -2.85% (inactive).
On to `C=CCOc1cccc(C2C(C(=O)c3ccc(C)o3)=C(O)C(=O)N2c2nnc(C)s2)c1` (stereo not drawn), for which the inhibition is 5.31% (inactive).
On to `COc1ccc(N(CC(=O)N2CCOCC2)S(=O)(=O)c2ccccc2)cc1Cl`, for which the inhibition is -3.61% (inactive).
In the case of `CC(=O)c1ccc(S(=O)(=O)N2CCN(c3nc4c(C)c(C)ccc4cc3C#N)CC2)cc1` it was 63.6% (active); in that of `CCn1c(SCc2ccccc2)nc2cc(OC)c(OC)cc2c1=O`, 18.8% (inactive).
In the case of `O=S(=O)(Nc1ccc(O)c2ccccc12)c1ccc(OC(F)(F)F)cc1` it was 8.4% (inactive); in that of `COc1ccc(NC(=S)NCC2CCN(c3ccc(OC)cc3)C2)cc1` (stereo not drawn), 6.37% (inactive).
To `Cc1ccc(-c2nn(-c3ccccc3)cc2/C=N/NC(=O)c2ccc3c(c2)OCO3)cc1` belongs 28% (inactive); to `Cc1ccc(S(=O)(=O)N2CCC(C(=O)NCCC3=CCCCC3)CC2)cc1C`, 8.76% (inactive); to `O=C(Nc1cccc(-c2nc3ncccc3o2)c1)c1ccco1`, 69.4% (active).
`COc1ccc(NS(=O)(=O)c2ccc(C)c(C(=O)NCC(c3cccs3)N3CCOCC3)c2)cc1` (stereo not drawn): the inhibition was 20.6% (inactive).
In the case of `CC(=O)Nc1nc2ccccc2n1Cc1ccc(C)cc1` it was 79.7% (active); in that of `Nc1scc[n+]1Cc1cccc2cccnc12`, -1.61% (inactive).
Consider `COc1cc(NC(=O)CCNC(=O)Cn2ccc3ccccc3c2=O)cc(OC)c1OC`, for which the inhibition is -1.49% (inactive).
For `c1ccc(Cc2ccc(OCCn3ccnc3)cc2)cc1`, the inhibition was 28.2% (inactive).
To `Cc1ccc(Nc2c3c(nc4ccccc24)CCC3)cc1` belongs 39.2% (inactive); to `CCOc1ccc(CCNC(=O)C(CC)n2nc(C)n3c(cc4sccc43)c2=O)cc1OCC` (stereo not drawn), 59.3% (active).
To `O=C(NNC(=O)c1cc(-c2ccccc2Cl)nc2ccccc12)c1csc(N2CCOCC2)n1` belongs -2.25% (inactive); to `COc1ccc2cc(S(=O)(=O)Nc3ccccn3)ccc2c1`, 4.63% (inactive); to `Cc1c(C(=O)OCC(=O)N2CCCC2=O)oc2ccccc12`, -3.64% (inactive).
`O=C(NCCCn1ccnc1)c1ccccc1F`: the inhibition is 7.44% (inactive).
In the case of `Cc1ccc2nc(NC(=O)C3CSC4(C)CCC(=O)N34)sc2c1` (stereo not drawn) it was -3.69% (inactive); in that of `Cc1cccc(/C=N/NC(=O)CNc2cccc3ccccc23)n1`, -0.344% (inactive).
In the case of `O=C(CSc1ccc(-c2ccc(-n3cccn3)cc2)nn1)Nc1ccc([N+](=O)[O-])cc1` it was -0.835% (inactive); in that of `COc1ccc(C(=O)NC(=S)N2CCCCC2c2cccnc2)cc1OC` (stereo not drawn), 57.2% (active).
`O=C(NC(Cc1ccccc1)C(=O)N1CCCC(C(F)(F)F)C1)c1ccccc1` (stereo not drawn): the inhibition is -16.5% (inactive).
In the case of `CC(=O)c1ccc(NC(=O)c2sc3nc4n(c(=O)c3c2C)CCCCC4)cc1` it was -12.8% (inactive); in that of `NC(=O)Cn1nc([N+](=O)[O-])nc1Oc1ccc(Br)cc1`, 88.1% (active); in that of `CCN1CCN(c2ccc(S(=O)(=O)N3CCCCC3)cc2NC(=O)c2cccc(NC(C)=O)c2)CC1`, 0.05% (inactive).
To `COc1ccccc1NC(=O)CN(c1ccccc1OC)S(=O)(=O)c1ccccc1` belongs 2.04% (inactive); to `CC(=O)c1ccc(S(=O)(=O)N2CCC3(CC2)OCCO3)cc1`, 4.17% (inactive); to `Cc1[nH]c2ccccc2c1CCN(Cc1cccs1)C(=S)NC(C)(C)C`, 26.1% (inactive).
In the case of `O=C(/C=C/Sc1ncn[nH]1)c1ccc(Cl)cc1` it was 56.1% (active).
`CCN(CC)P(=O)(Nc1ccc(SC(F)F)cc1)c1ccc(N(C)C)cc1NC(=O)c1ccco1` (stereo not drawn): the inhibition was 68.4% (active).
To `Cc1nc(N2CCC(C)CC2)c2c(C)c(C(=O)Nc3cc(F)ccc3C)sc2n1` belongs 49.5% (inactive); to `CC(=O)NCCC(=O)Nc1cc(S(=O)(=O)N2CCOCC2)ccc1N1CCOCC1`, -12% (inactive).
In the case of `Cc1ccccc1C(=O)NNC(=O)CN1C(=O)c2ccccc2C1=O` it was -15.4% (inactive); in that of `CN(C)c1nc(Nc2ccc(Cl)c(Cl)c2)nc(N(C)C)n1`, 9.61% (inactive); in that of `CC(C)(C)c1cc(C(=O)N/N=C/c2ccc([N+](=O)[O-])s2)n[nH]1`, 57.6% (active).
To `O=C(NC1CCCCC1)C1CC(=O)N(CCc2ccccc2)C1` (stereo not drawn) belongs -16.2% (inactive); to `Cc1c(C)n(Cc2ccc(Cl)cc2)c2ccc(C(=O)NCCCN3CCOCC3)cc12`, 12.7% (inactive); to `Cc1ccc(NC(=O)Nc2cccc(C(F)(F)F)c2)nc1`, 11.1% (inactive).
On to `Cc1nn(C)cc1S(=O)(=O)N1CCN(c2ccc(F)cc2)CC1`, for which the inhibition is 2.42% (inactive).
To `Cc1cc(C(=O)NC2CCN(Cc3ccccc3)CC2)n[nH]1` belongs 14.6% (inactive).
